“Also recorded” adds a separate entry of the source. Where two headings read alike, the source gives them in different places.
Columns and labels:
ADAM9 = target: T1, ADAM9 (Mus musculus, UniProt Q61072); format: cell-based; conditions: for dose dependence of inhibition of ADAM9-dependent release of EphB4-AP: titration; for stimulation of ADAM9-dependent shedding of EphB4-AP: 20 ng/ml PMA, 100 μM PV or 2.5 μM IO, 30 minutes
T1 sequence (Q61072 30-845): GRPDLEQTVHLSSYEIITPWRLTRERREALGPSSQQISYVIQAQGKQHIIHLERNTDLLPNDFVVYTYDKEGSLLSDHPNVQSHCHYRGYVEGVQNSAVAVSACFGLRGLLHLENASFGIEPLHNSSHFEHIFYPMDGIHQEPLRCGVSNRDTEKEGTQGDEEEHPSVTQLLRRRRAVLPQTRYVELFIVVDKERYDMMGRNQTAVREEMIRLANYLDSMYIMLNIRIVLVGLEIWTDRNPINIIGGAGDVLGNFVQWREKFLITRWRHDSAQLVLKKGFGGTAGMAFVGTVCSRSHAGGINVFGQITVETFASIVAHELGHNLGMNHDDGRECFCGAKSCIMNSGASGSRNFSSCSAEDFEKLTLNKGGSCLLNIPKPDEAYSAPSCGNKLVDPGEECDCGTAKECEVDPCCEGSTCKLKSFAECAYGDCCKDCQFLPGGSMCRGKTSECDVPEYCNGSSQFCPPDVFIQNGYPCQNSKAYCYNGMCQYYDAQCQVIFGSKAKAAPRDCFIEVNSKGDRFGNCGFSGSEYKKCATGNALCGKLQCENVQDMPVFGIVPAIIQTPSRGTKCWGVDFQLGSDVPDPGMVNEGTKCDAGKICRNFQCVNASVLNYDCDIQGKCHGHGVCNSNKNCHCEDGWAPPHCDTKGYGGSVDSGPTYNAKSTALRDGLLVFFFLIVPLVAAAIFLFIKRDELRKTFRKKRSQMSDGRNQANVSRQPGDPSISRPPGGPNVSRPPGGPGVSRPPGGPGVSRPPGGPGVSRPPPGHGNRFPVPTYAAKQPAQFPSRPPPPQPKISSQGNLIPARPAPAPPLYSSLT

ADAM10 [1] = conditions: cited from earlier work; for IC50: read-out: Potency (IC50/inhibition constant) ADAM10, cell-based
ADAM17 = conditions: 1 μM; cited from earlier work
[2] = system: recombinant soluble ADAM9; conditions: cited from earlier work; for Ki: read-out: Ki recombinant soluble ADAM9; for inhibition of recombinantly expressed ADAM9: concentrations up to 200 nM
ADAM10 [3] = target: T2, ADAM10 (Mus musculus, UniProt O35598); test: ADAM10-dependent shedding of BTC-AP in wild type mEFs; format: cell-based; conditions: WT mEFs, Supplementary Figure 2
T2 sequence (O35598 215-749): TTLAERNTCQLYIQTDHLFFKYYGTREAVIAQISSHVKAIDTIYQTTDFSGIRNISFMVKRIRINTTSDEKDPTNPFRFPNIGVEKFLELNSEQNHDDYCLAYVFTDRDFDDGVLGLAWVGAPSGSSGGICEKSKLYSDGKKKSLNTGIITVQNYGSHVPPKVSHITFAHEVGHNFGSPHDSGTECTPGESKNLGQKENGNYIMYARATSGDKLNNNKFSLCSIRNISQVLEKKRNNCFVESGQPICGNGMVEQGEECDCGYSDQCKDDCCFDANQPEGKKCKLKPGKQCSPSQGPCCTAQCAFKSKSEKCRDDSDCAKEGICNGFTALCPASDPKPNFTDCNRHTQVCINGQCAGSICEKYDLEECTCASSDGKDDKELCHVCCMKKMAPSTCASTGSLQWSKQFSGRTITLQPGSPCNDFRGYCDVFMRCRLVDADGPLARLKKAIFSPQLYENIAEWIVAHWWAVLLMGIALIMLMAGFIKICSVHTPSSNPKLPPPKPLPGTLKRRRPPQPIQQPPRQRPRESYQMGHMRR
Procedure, shortened: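 Wild-type mEFs were transiently transfected with AP-tagged betacellulin using Lipofectamine2000. Cells were washed 1 h in OptiMEM, then given fresh OptiMEM with or without test compound for 30 min to 2 h. AP activity was measured colorimetrically in supernatant and lysate from three identical wells. Shedding = supernatant AP / (lysate + supernatant AP).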

ADAM12 = conditions: read-out: Potency (IC50/inhibition constant) ADAM12, cell-based; cited from earlier work
[4] = system: EphB4-AP background shedding; test: Basal/background EphB4-AP shedding in cells expressing inactive ADAM9 E>A; format: cell-based, mouse; conditions: for effect on EphB4-AP shedding in the absence of active A9 (EA9 cells): 20 ng/ml PMA, 100 μM PV or 2.5 μM IO, 30 minutes
Procedure, shortened: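 Adam10/17-/- mEFs were co-transfected (Lipofectamine2000) with ADAM9 E>A plasmid (1.5 µg per 6-well well) and EphB4-AP (1 µg). After a 1 h OptiMEM wash, cells were held in fresh OptiMEM ± stimuli or inhibitor. Times were 30 min for stimuli (pervanadate freshly made from vanadate + H2O2) and 2 h for inhibitors. Readout was colorimetric AP in supernatant/(lysate+supernatant), as fold over untreated cells; mean ± SEM, ≥3 experiments, Dunnett's test.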

ADAM15 = conditions: read-out: Potency (IC50/inhibition constant) ADAM15, cell-based; cited from earlier work

## CNC(=O)[C@H](Cc1ccccc1)NC(=O)[C@H](CC(C)C)[C@H](CSc1cccs1)C(=O)NO [Batimastat/BB94, Batimastat]
ADAM9
  IC50: 50 nM
ADAM10 [1]
  IC50: ~200 nM

## CNC(=O)[C@@H](NC(=O)[C@H](CCCc1ccccc1)[C@H](C)N(O)C=O)C(C)(C)C [GI254023X]
ADAM9; concentrations of up to 10 μM, Adam10/17−/− mEFs
  effect on ADAM9-mediated shedding of EphB4-AP: did not block
ADAM9; concentrations up to 5 μM
  effect on ADAM9-dependent processing of EphB4-AP: did not block
ADAM10 [1]; 1 μM
  block of ADAM10 in cell-based assays: blocks ADAM10
ADAM17
  block of ADAM17 in cell-based assays: not ADAM17
[2]; read-out: IC50 soluble ADAM9, biochemical assays
  IC50: 280 ± 110 nM
ADAM10 [3]
  lowest concentration inhibiting shedding of the ADAM10 substrate betacellulin-AP: 0.04 µM

## CNC(=O)[C@H](Cc1c[nH]c2ccccc12)NC(=O)[C@@H](CC(=O)NO)CC(C)C [GM6001]
ADAM9
  IC50: 720 nM
ADAM9; Adam10/17−/− mEFs, 2 hours
  dose dependence of inhibition of ADAM9-dependent release of EphB4-AP: dose-dependent manner
ADAM12
  IC50: 5930 nM

## CNC(=O)[C@@H](NC(=O)[C@H](CC(C)C)[C@H](O)C(=O)NO)C(C)(C)C [Marimastat]
ADAM9
  IC50: 130 nM
ADAM9; Adam10/17−/− mEFs, 2 hours
  dose dependence of inhibition of ADAM9-dependent release of EphB4-AP: dose-dependent manner
[2]; biochemical assays
  Ki: 274 nM

## CCCCCCCCCCCCCC(=O)O[C@@H]1[C@@H](C)[C@@]2(O)[C@@H](C=C(CO)C[C@]3(O)C(=O)C(C)=C[C@@H]23)[C@@H]2C(C)(C)[C@]12OC(C)=O [PMA, phorbol-12 myristate 13-acetate]
ADAM9; Adam10/17−/− mEFs
  stimulation of ADAM9-dependent shedding of EphB4-AP: did not enhance
[4]
  effect on EphB4-AP shedding in the absence of active A9 (EA9 cells): had no effect

## CC(C)C[C@H](CC(=O)NO)C(=O)N[C@H](C(=O)N[C@@H](C)C(=O)NCCN)C(C)(C)C [TAPI-2]
ADAM9; Adam10/17−/− mEFs, 2 hours
  dose dependence of inhibition of ADAM9-dependent release of EphB4-AP: dose-dependent manner
[2]; biochemical assays
  Ki: 17 nM

## C[C@H](CCC(=O)O)C[C@H](C)C[C@H](C)C(=O)/C=C(\O)[C@H](C)C[C@H](C)C/C=C/[C@@H](C)[C@@H](O)[C@@H](C)[C@@H](O)C[C@@H]1CC[C@@](C)([C@H]2CC[C@@](C)([C@@H](C)O)O2)O1 [ionomycin]
ADAM9; Adam10/17−/− mEFs
  stimulation of ADAM9-dependent shedding of EphB4-AP: not responsive
[4]
  effect on EphB4-AP shedding in the absence of active A9 (EA9 cells): had no effect

## GW280264X
ADAM9; increasing inhibition between 1 and 10 μM
  lowest concentration effectively inhibiting ADAM9 activity: 0.5 µM

## TIMP-1: tissue inhibitor of metalloproteinases 1
ADAM9; concentrations up to 20 nM, Adam10/17−/− mEFs, 2 hours
  effect on ADAM9-dependent increase in EphB4-AP shedding: not significantly affected; also recorded: did not affect
[4]; up to 20 nM, Adam10/17−/− mEFs, 2 hours
  effect on EphB4 background shedding in EA9 expressing cells: no significant effect
ADAM10 [1]
  IC50: < 1 nM
[2]
  inhibition of recombinantly expressed ADAM9: not inhibited

## pervanadate
ADAM9; Adam10/17−/− mEFs
  stimulation of ADAM9-dependent shedding of EphB4-AP: not responsive
[4]
  effect on EphB4-AP shedding in the absence of active A9 (EA9 cells): had no effect

B1: TIMP-3: tissue inhibitor of metalloproteinases 3 (protein, UniProt P35625 24-211, looked up)
Metalloproteinase inhibitor 3: CTCSPSHPQDAFCNSDIVIRAKVVGKKLVKEGPFGTLVYTIKQMKMYRGFTKMPHVQYIHTEASESLCGLKLEVNKYQYLLTGRVYDGKMYTGLCNFVERWDQLTLSQRKGLNYRYHLGCNCKIKSCYYLPCFVTSKNECLWTDMLSNFGYPGYQSKHYACIRQKGGYCSWYRGWAPPDKSIINATDP
ADAM9; 10 nM
  reduction of the activity of ADAM9: 40-50%
ADAM9; 10 nM, Adam10/17−/− mEFs, 2 hours
  effect on ADAM9-dependent EphB4-AP shedding: inhibited ADAM9 partially; also recorded: partially blocked
ADAM9; 20 nM
  reduction of the activity of ADAM9: 75%
ADAM9; 20 nM, Adam10/17−/− mEFs, 2 hours
  effect on ADAM9-dependent EphB4-AP shedding: strongly
ADAM15
  IC50: ~20 nM
ADAM10 [1]
  IC50: < 1 nM
[2]
  inhibition of recombinantly expressed ADAM9: not inhibited
